Only some compounds are listed: those with a hit (about 2% of all), similar ones and a draw of the others.
LGR2 inh: blocks bursicon-induced cAMP signaling via Drosophila LGR2 | HEK293 LGR2, CRE-luciferase, bursicon-stimulated, 4 h | inhibition, % at 9.99 µM | hit rate 0.35% among 380,000 | AID 720647;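 active = drop in luminescence signal, shown as inhibition above about 50% in the replicate tests, limit read from the data, passing the limit was not always enough; inconclusive = probably only some replicates passing the limit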;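 also: agonist challenge used bursicon conditioned medium at about half maximal strength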
CaV13 FRET inh: Disruptors of the CACNA1D IQ motif to Ca2+-dependent inactivation inhibitor domain association, primary screening, Förster resonance energy transfer in intact living …; HEK cells, CFP/YFP FRET ICDI-IQ, plate reader, 10 min; percent FRET-ratio fall versus neutral wells; inhibition, % at 12.3 µM; hit rate 0.098% among 340,000;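 active = mean replicate inhibition of at least 30% and at least 1% of replicates passing that level; inconclusive = only one of the two criteria is met; inactive = neither criterion is met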;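 also: 0% = median of the neutral control wells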
TROY signal inh: blocks TROY-dependent signaling in reporter cells. Q293 LMP1-TROYcd NF-kB luciferase reporter, 4 h. inhibition, % at 10 µM. hit rate 0.98% among 360,000. AID 1347056;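 active = compounds whose plate-normalised and pattern-corrected inhibition of the luciferase reporter signal at the single screening dose is 50% or more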
TWEAK Fn14 block: inhibitors of TWEAK-Fn14 interaction signaling. TWEAK-stimulated Fn14 reporter cells, luciferase luminescence, 8 h. inhibition, % at 10 µM. hit rate 2% among 360,000; in the data active = inhibition above about 50%
XiGFP reactiv: activators of X-chromosome reactivation in mouse fibroblasts | hit rate 0.055% among 360,000 | XiGFP mouse fibroblasts, % GFP-positive cells imaging, 3 d; cells co-treated with 5-aza-dC sensitizer; scaled so ellipticine positive control = 100% | AID 743238 | activation, % at 7.58 µM;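 active = mean normalized replicate activation at least 10% and every replicate at or above 10%; inconclusive = only one of the two criteria met; inactive = mean below 10% and not all replicates reach 10%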;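 also: 0% = median of on-plate neutral control wells and 100% = ellipticine 6 µM median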
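assay system = SV40-immortalized XiGFP fibroblast cells, line 68-5-11 | buffer or medium = DMEM plus 5-aza-dC sensitizer | doses = single-point pinned compound dosing | times = 3-day compound exposure, then 15 min fixation at room temperature | benchmarks = positive control ellipticine, 6 µM final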
Numbers without * were called inactive; ? = inconclusive; / = not tested or not shown.

SMILES	LGR2 inh	CaV13 FRET inh	TROY signal inh	TWEAK Fn14 block	XiGFP reactiv
Nc1c(C(=O)NCc2ccco2)c2nc3ccccc3nc2n1CCc1ccc(F)cc1	/	-3	64*	21	/
C[C@@H]1CCCCO[C@H](CN(C)S(=O)(=O)c2ccc(F)cc2)[C@H](C)CN([C@@H](C)CO)C(=O)c2cc(NC(=O)CCCN(C)C)ccc2O1	7	/	/	/	0
O=C(O)/C=C/c1cnc2ccccc2n1	5	-3	64*	8	0
COC(=O)c1ccc(C(NC(=O)c2cccnc2)NC(=O)c2cccnc2)cc1	8	-5	32	59*	0
COc1ccc(Cn2c(/C=C/c3ccccc3)nc3ccccc32)cc1	/	-6	-48	-36	/
CN1/C(=C/C(=O)c2nc(S(C)(=O)=O)ncc2Cl)C(C)(C)c2ccccc21	/	/	70*	84*	/
O=C(O)c1ccc(-n2c(O)c(C=C3N=c4ccccc4=N3)sc2=S)cc1	2	0	-7	54*	0
CS(=O)(=O)Nc1ccc2c(c1)[C@H]1C[C@H](CC(=O)NCc3ccccn3)O[C@H](CO)[C@H]1O2	-11	/	/	/	0
Cc1ccccc1S(=O)(=O)N1CC(=O)N2[C@H](C1)[C@H](c1ccc(C#CCC(C)C)cc1)[C@@H]2CO	6	/	/	/	0
CC(C)CC#Cc1cnc2c(c1)C(=O)N([C@H](C)CO)C[C@H](C)[C@H](CN(C)C(=O)Cc1ccncc1)O2	-4	/	/	/	-1
C[C@@H](NC(=O)C[C@@H]1CC[C@@H](NC(=O)Cc2ccccn2)[C@H](CO)O1)c1ccccc1	-6	/	/	/	0
CCCN1C=CC(=C2C(=O)c3ccccc3C2=O)C=C1	/	-4	73*	71*	/
N=c1c(S(=O)(=O)c2ccc(Cl)cc2)cc2c(=O)n3ccccc3nc2n1Cc1ccco1	-13	-11	31	53*	0
COc1ccccc1CNC(=O)C[C@H]1CC[C@H](NC(=O)CN(C)C)[C@@H](CO)O1	-30	/	/	/	0
COc1ccc(-c2nsc3c(N4CCCCC4C)ncnc23)cc1 (configuration not stated)	95*	-18	91*	98*	0
COc1ccc2c3c([nH]c2c1)[C@H](CO)N(C(=O)C1CCCC1)CC31CCN(S(C)(=O)=O)CC1	-5	/	/	/	0
COc1ccc(NC(=O)CN2C(=O)c3ccccc3S2(=O)=O)cc1OC	4	-5	11	-8	0
COc1ccc(C(=O)O/N=C(\N)c2ccccn2)c(OC)c1	82*	-5	73*	88*	0
O=C(Nc1ccc([N+](=O)[O-])cc1)C(=O)Nc1cccc(C(=O)O)c1	98*	-6	-29	-15	0
O=C(Nc1ccccn1)c1ccc(-c2ccccc2)cc1	70*	-9	54*	89*	0
COc1ccccc1CNC(=O)C[C@H]1C[C@@H]2c3cc(NC(=O)C4CCOCC4)ccc3O[C@@H]2[C@@H](CO)O1	20	/	/	/	0
CN1[C@@H]2c3ccc(-c4cccc(F)c4)c(=O)n3C[C@H]1[C@H](CO)[C@H]2C(=O)NCc1ccccc1	-8	/	/	/	1
Cc1ccc(Cl)cc1NC(=O)COC(=O)c1ccccc1O	4	-5	0	-33	1
COc1ccc(Cl)cc1C(=O)Nc1ccc(NC(C)=O)cc1	16	-3	-32	-2	0
O=C(/C(=C/O)N=Nc1ccccc1Cl)c1ccccc1	-13	-2	52*	58*	0
SMILES	LGR2 inh	CaV13 FRET inh	TROY signal inh	TWEAK Fn14 block	XiGFP reactiv
CC(=O)N(C)C[C@H]1Oc2ncc(C#CC(C)(C)O)cc2C(=O)N([C@@H](C)CO)C[C@@H]1C	-8	/	/	/	-1
Cc1ccsc1/C=N/Nc1ccc(C(=O)O)cc1	69*	-4	49	99*	0
Cc1ccc(S(=O)(=O)Nc2ccc(-c3cn4ccc(C)cc4n3)cc2)cc1	-12	5	-4	-22	0
Cc1noc(C)c1S(=O)(=O)N(C)C[C@H]1Oc2ccc(NC(=O)Nc3ccc4c(c3)OCO4)cc2C(=O)N([C@H](C)CO)C[C@@H]1C	/	/	/	/	1
COc1ccccc1C=CC(=O)C=Cc1ccccc1OC	-19	-3	-36	80*	1
Cc1ccccc1Nc1nc(NCc2ccco2)c2ccccc2n1	-3	10	-19	24	0
CC(=O)Oc1c(I)cc(I)cc1C(=O)Nc1ccc(Cl)cc1	46	-6	52*	52*	0
Oc1cccc(-c2nnc(-c3cccc(O)c3)nn2)c1	84*	-6	27	85*	0
C=C1C(=O)C2=CC1CCC(=O)C1(C)CCC(OC(C)=O)C(C)(C)C1CC2O (configuration not stated)	103*	-7	46	101*	1
Oc1ccc(/C=N/NC(=S)Nc2cccnc2)cc1O	14	-5	-32	3	0
c1ccc(-c2cn3nc4c(nc3n2)CCCC4)cc1	68*	34*	6	-1	/
Cc1noc(C)c1NC(=O)N(C)C[C@@H]1Oc2ccc(NC(=O)C3CC3)cc2CC(=O)N([C@H](C)CO)C[C@H]1C	-2	/	/	/	0
CC(=O)Nc1ccc2c(c1)C(=O)N(C)[C@@H]1CC[C@@H](CC(=O)NCCCN3CCOCC3)O[C@H]1CO2	7	/	/	/	0
CN(C)C(=O)c1ccc(-c2ccc([C@@H]3[C@H]4CN(C(=O)C5CCC5)CC(=O)N4[C@H]3CO)cc2)cc1	9	/	/	/	0
Cc1nc2ccc(S(=O)(=O)Nc3ccc(-c4nc5cccnc5s4)cc3)cc2s1	-32	139*	27	24	0
CN(C)CCCNC(=O)C[C@H]1C=C[C@H](NC(=O)c2ccccc2F)[C@@H](CO)O1	3	/	/	/	0
C[C@H]1CN([C@@H](C)CO)C(=O)Cc2cc(NS(=O)(=O)c3ccccc3)ccc2O[C@@H]1CN(C)C(=O)Nc1ccc2c(c1)OCO2	-5	/	/	/	0
N#CC(C#N)=C1C=CC=CN1/C(=C\c1ccco1)C(=O)c1ccccc1	100*	-3	69*	76*	0
CC(C)(C)[C@H]1C=C(C(=O)Nc2ccccc2)O[C@@H](OCCCCO)C1	-35	-3	84*	84*	0
Cc1noc(C)c1NC(=O)N(C)C[C@H]1OCc2ccccc2-c2c(n(C)c3ccccc23)C(=O)N([C@H](C)CO)C[C@H]1C	-7	/	/	/	0
COc1ccc(OCc2cc(C(=O)NC3CCOC(C)(C)C3)no2)c2ccccc12 (configuration not stated)	-60	-7	-46	61*	0
COc1ccc(N2CCN(C(CNC(=O)c3ccc4c(c3)OCO4)c3ccco3)CC2)cc1 (configuration not stated)	-7	-7	6	-11	29*
COc1ccc(N2C(=S)N(C(=O)c3ccccc3)C(=Nc3ccccc3)C2=Nc2ccccc2)cc1	/	-3	25	75*	/
Fc1ccc(CNC(=S)Nc2cccc(C(F)(F)F)c2)cc1	1	-4	21	10	0
Cc1cccn2cc(-c3ccc(Cl)cc3)nc12	18	-7	9	53*	0
Cc1ccc(NC(=S)c2nc3ccccc3s2)cc1	/	-4	55*	78*	/
CSc1ccccc1OCc1cc(C(=O)NC2CCOC(C)(C)C2)no1 (configuration not stated)	2	-2	-18	1	0
O=C(c1cnc(N2CCN(c3ncccn3)CC2)c2ccccc12)N1CCN(c2ccccn2)CC1	/	-4	34	49	/

High-throughput results as filed in PubChem BioAssay.
